Bioassay records deposited in PubChem by several laboratories.
m5-HT2A agonist – mouse HTR2A agonism via beta-arrestin recruitment. P35363. CHO-K1 mHTR2A beta-arrestin complementation, luminescence; percent of 30 µM serotonin response. activation, % at 7.6 µM. 360,000 compounds, 0.66% hits;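 active means activation above a run cutoff, the mean activation of all tested compounds plus 3 SD, cut at about 14% in these data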
MC4R ag barr – agonists of human melanocortin 4 receptor (MC4R) beta-arrestin; U2OS MC4R beta-arrestin complementation, luminescence; percent of melanotan II response, DMSO zero; 360,000 compounds, 0.98% hits; activation, % at 8.9 µM;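 active means activation above a per-plate cutoff, the mean activation of sample wells on that plate plus 3 SD, cut at about 8% in these data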
Target sequence (P32245 whole entry, looked up): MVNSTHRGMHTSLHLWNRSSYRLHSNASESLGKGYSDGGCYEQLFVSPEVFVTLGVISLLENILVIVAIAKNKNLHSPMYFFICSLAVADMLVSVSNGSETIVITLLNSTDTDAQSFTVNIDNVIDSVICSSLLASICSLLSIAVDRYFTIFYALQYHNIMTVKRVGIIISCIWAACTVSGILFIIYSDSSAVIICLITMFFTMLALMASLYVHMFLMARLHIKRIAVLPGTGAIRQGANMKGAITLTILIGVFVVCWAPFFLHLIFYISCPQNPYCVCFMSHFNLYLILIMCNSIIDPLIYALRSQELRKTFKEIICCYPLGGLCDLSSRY
ANO1 activ – mouse TMEM16A channel activation, primary screen; Q8BHY3; HEK293 TMEM16A/YFP-H148Q/I152L, iodide quench fluorescence; stronger effect = lower value; B-score at 10 µM; 340,000 compounds, 0.3% hits; AID 623877;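 active means fluorescence-ratio B-score plate-corrected deviation score at least 3 library SD below zero, with starting fluorescence score within 5 deviations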;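 further: channel opened by trigger with iodide after compound preincubation; score built on the fluorescence ratio of max minus min over baseline; more negative score means more quench and so TMEM16A activation or potentiation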
TMEM16A inh – inhibitors of mouse TMEM16A calcium-activated chloride channel; HEK293 TMEM16A/YFP iodide influx fluorescence, ionomycin; normalized B-score (activity score, 25-100; higher = stronger inhibition) at 10 µM; Q8BHY3; 310,000 compounds, 1.2% hits; AID 588511;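 active means ratio plate-corrected score three or more library SD toward inhibition, starting fluorescence score within five deviations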;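 further: score derived from kinetic fluorescence span divided by baseline fluorescence per well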
MC4R antag cAMP – antagonists of human melanocortin 4 receptor (MC4R). P32245. MC4R-expressing cells, MTII-stimulated cAMP, LANCE TR-FRET. inhibition, % at 6.5 µM. 360,000 compounds, 0.48% hits. AID 540295;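 active means inhibition above its plate's cutoff, the mean of tested wells on that plate plus 3 SD, cut at about 29% in these data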
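Assay system: human MC4R-expressing U2OS cells; reagent: Melanotan II stimulation of cells; dosing: 6.5 µM single dose; timing: compound 30 min, challenge 1 h, detection 1 h; signal: TR-FRET cAMP assay; replicates: one well per compound, no replicates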
beta cell repl – inducers of beta-cell replication in MIN6 cells; proliferation, % at 10 µM; 330,000 compounds, 0.29% hits; MIN6 cells proliferation, ATPlite luminescence, 48 h; cells starved in 0.2% serum; 100% = growth in 10% serum;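 active means compounds whose signal lies at least 3.5 SD above the mean of all wells on their plate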
MOR ag counter – counter-screen for mouse HTR2A agonists: human mu opioid receptor agonists. 2,300 compounds, 5.3% hits. U2OS OPRM1 beta-arrestin PathHunter, luminescence; DMSO 0%, DAMGO 9.3 µM 100%. shares compounds with m5-HT2A agonist. AID 624380. activation, % at 9.3 µM;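 active means mean activation above the mean of DMSO-only wells plus 3 SD, cut at about 0.5% in these data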
HTR2A ag conf – confirmation of mouse HTR2A serotonin receptor agonists. activation, % at 7.6 µM. shares compounds with m5-HT2A agonist. AID 624381. CHO-K1 PathHunter beta-arrestin recruitment, luminescence; DMSO 0%, 30 µM serotonin 100%. 2,300 compounds, 19% hits;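 active means mean activation across triplicates above the hit threshold derived in the original primary screen, cut at about 15% in these data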
A number is an active result; - = inactive; . = no result shown; ! = not active in a repeat. Most compounds without a hit are left out; they make up all but 3.4% or so of the library.

SMILES	m5-HT2A agonist	MC4R ag barr	ANO1 activ	TMEM16A inh	MC4R antag cAMP	beta cell repl	MOR ag counter	HTR2A ag conf
O=C(CSc1nnc(NC(=O)c2ccc(F)cc2F)s1)NC1CCCC1	-	-	-	-	-	-	.	.
O=C(c1cc(COc2c(F)cccc2F)on1)N1CC[C@@H]2CCCC[C@H]2C1	-	-	.	.	-	.	.	.
O=C(c1cccc(Cl)c1)N1CCCC(C(=O)N2CCN(c3ccccc3)CC2)C1 (centres undefined)	-	-	-	-	-	-	.	.
COc1cccc(COC(=O)C2CCN(S(=O)(=O)c3ccc(C)cc3)CC2)c1OC	-	-	-	-	-	-	.	.
O=C(NC1CCCC1)C(c1ccccc1)n1c(-c2ccc3c(c2)CCO3)nc2ccccc21 (centres undefined)	-	.	.	.	.	.	.	.
O=C(C=Cc1ccccc1)CC(c1ccccc1)N1CCOCC1 (centres undefined)	-	-	-	.	-	.	.	.
CC(C)C[C@H]1COc2cccc(N3CCSCC3)c2S(=O)(=O)N1	-	.	.	.	.	.	.	.
O=C(COc1cc(Cl)ccc1Cl)N1CCNC1=O	-	-	-	.	-	-	.	.
O=C(CCl)N(Cc1cc(=O)[nH]c2ccccc12)c1ccccc1	-	-	-	-	-	-	.	.
CCOC(=O)c1[nH]c2ccc(OC)cc2c1NC(=O)CCN1CCSCC1	-	-	-	-	-	-	.	.
COc1ccccc1C1CC(=O)Nc2c1c(=O)n(C)c(=O)n2C (centres undefined)	14	-	-	-	-	-	-	-
CCN(CC)C(=O)OCCc1cc2ccccc2c(=O)o1	-	-	-	.	-	-	.	.
Cc1cccc(Cn2c(=O)n(CCCC(=O)NCc3ccco3)c(=O)c3ccccc32)c1	-	-	-	-	-	-	.	.
O=C(Nc1ccccc1)Nc1nnc(SCc2ccc(Cl)cc2)s1	17.4	-	-	-	-	-	-	-
COc1cccc(/C=N/NC(=O)c2cc(-c3ccccn3)nc3ccccc23)c1O	-	-	-	.	-	-	.	.
Cn1c(N)c(N2CCCCC2)c(=O)n(CC(=O)Nc2cccc(C#N)c2)c1=O	20	-	-	.	-	-	-	-
CN(CC(=O)Nc1ccc(OC(F)(F)F)cc1)C1CCCCC1	-	-	-	-	-	-	.	.
CCOc1ccc(CCNC(=O)c2cccc(NC3=NC4CS(=O)(=O)CC4S3)c2)cc1 (centres undefined)	17.8	-	-	-	-	-	-	-
CC(C)(C)c1ccc(C(=O)Nc2ccc3c(c2)C(=O)NC3=O)cc1	16	-	-	-	-	-	-	-
Cc1csc2c(N3CCN(C(=S)Nc4ccc(F)cc4F)CC3)ncnc12	33.6	-	-	-	-	-	-	-
CCN(CC(=O)Nc1ccc(OC)cc1)C(=O)C1CC(=O)N(Cc2ccccc2)C1 (centres undefined)	16.2	-	.	.	-	.	-	-
O=C(C1CC(=O)N(c2ccc3c(c2)OCCO3)C1)N1CCN(S(=O)(=O)c2ccc(F)cc2)CC1 (centres undefined)	-	-	-	.	-	.	.	.
O=C(c1ccccc1C(=O)N1CCN(c2ccccc2)CC1)N1CCN(c2ccccc2)CC1	22	-	-	-	-	-	-	-
O=C(NCCc1ccc(F)cc1)c1ccc(NS(=O)(=O)c2ccc3[nH]c(=O)[nH]c3c2)cc1	-	-	-	-	-	-	.	.
Oc1ccc(C2CNCCc3c2cc(O)c(O)c3Cl)cc1 (centres undefined)	34.2!	-	-	-	-	-	-	145.1
SMILES	m5-HT2A agonist	MC4R ag barr	ANO1 activ	TMEM16A inh	MC4R antag cAMP	beta cell repl	MOR ag counter	HTR2A ag conf
COc1ccc(CN2C(=O)C(C)N(C(=O)c3c(F)cccc3F)c3ccccc32)cc1 (centres undefined)	-	-	-	-	-	-	.	.
COc1cc(CNc2ncnc3c2ncn3[C@H]2CN(Cc3ccc4c(c3)OCO4)C[C@@H](CO)O2)cc(OC)c1OC	-	-	.	.	-	.	.	.
COc1ccc(S(=O)(=O)N2CCOC2CNC(=O)C(=O)NCCc2ccccc2)cc1 (centres undefined)	46.0	-	-	-	-	-	-	-
O=C(NCc1ccccc1)C1C(c2ccccc2)=Nc2ccccc2N1C(=O)c1cnccn1 (centres undefined)	14	.	.	.	.	.	-	-
CN1CCC(=NNC(=O)CN(c2ccc([N+](=O)[O-])cc2)S(=O)(=O)c2ccccc2)CC1	16.8	-	-	-	-	-	-	-
O=C(N/N=C/c1cn(-c2cccs2)nc1-c1ccccc1)c1ccccc1Br	-	-	-	-	-	-	.	.
O=C(CNS(=O)(=O)c1ccc2c(c1)OCCCO2)N1CCN(Cc2ccccc2)CC1	-	-	-	.	-	-	.	.
OCCN1CCN(c2ncnc3scc(-c4ccc(F)cc4)c23)CC1	16	-	-	-	-	-	-	-
CCc1nc2ccc(C(=O)N3CCN(S(=O)(=O)CC)CC3)cn2c1N(C)Cc1cccs1	17.5	-	.	.	-	.	-	-
COc1ccc(F)cc1C(=O)C1CCCN(Cc2ccc3c(c2)OCCO3)C1 (centres undefined)	26.2	-	-	-	-	-	2.8	28.4
O=S(=O)(Nc1cccc(-n2cnnn2)c1)c1ccccc1	15	-	-	-	-	-	-	-
COc1cc(C(=O)N2CCC(N3CCCCCC3)CC2)cc(OC)c1OC	15.1	-	-	-	-	-	-	-
Cc1ccc(Nc2ncnc(N)n2)cc1	22.7	-	-	-	-	-	-	-
C=CCN1C(=O)c2ccc(C(=O)N3CCN(S(=O)(=O)c4cccc(F)c4)CC3)cc2C1=O	-	-	-	-	-	-	.	.
O=C1CC[C@@H](C(=O)N2CSC[C@H]2C(=O)O)N1	46	-	-	-	-	-	-	-
CCCCn1nnnc1C(c1ccccc1)N1CCN(c2cccc(C)c2C)CC1 (centres undefined)	-	.	.	.	.	.	.	.
Oc1ccc(CCNc2c3ccccc3nc3ccccc23)cc1O	42	-	-	-	-	-	-	58
Cc1cccn2c(=O)c3cc(C#N)c(=NC(=O)c4cccs4)n(CCCOC(C)C)c3nc12	-	-	-	-	-	-	.	.
Cc1nnsc1C(=O)N1CCCC1(C)C(=O)O (centres undefined)	26.8	-	.	.	-	.	-	-
O=C(c1cccs1)N1C[C@H](O)[C@@H](n2cc(-c3ccc(F)cc3)nn2)C[C@@H]1c1ccccc1	-	-	.	.	-	.	.	.
CCOc1ccc(C(=O)Nc2c3c(nn2-c2cccc(C)c2C)CS(=O)C3)cc1 (centres undefined)	17.2	-	-	-	-	-	-	-
